ChEMBL document CHEMBL3351225, “Design, synthesis, and structure-activity and structure-pharmacokinetic relationship studies of novel [6,6,5] tricyclic fused oxazolidinones leading to the discovery of a potent, selective, and orally bioavailable FXa inhibitor” (J Med Chem, 2014)

What was measured:
Plasma [1] = assay: Anticoagulant activity in citrated rabbit plasma assessed as drug concentration required to double plasma clotting time preincubated for 10 mins at 37 degC by coagulometry; type: functional, Oryctolagus cuniculus
Method in brief: (§1)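 Test compound or DMSO added to citrated rabbit plasma (3.8% sodium citrate, 10:90 v/v) and preincubated 10 min at 37 °C. PT and aPTT clotting times measured on a coagulometer with commercial kits. Activity expressed as the concentration needed to double plasma clotting time (CT2, μM).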

Plasma [2] = assay: Anticoagulant activity in citrated rabbit plasma assessed as activated partial thromboplastin time preincubated for 10 mins at 37 degC by coagulometry; type: functional, Oryctolagus cuniculus; method in brief: as §1
[3] = AUC (0 to infinity) in Sprague-Dawley rat at 9 mg/kg, po; type: ADME, organism-based; parameters: time infinity, dose 9 mg/kg, route oral; conditions: plasma
Method in brief: (§2)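 Male Sprague-Dawley rats, 200−220 g, four per group. Vehicle was 5% DMSO + 5% Tween-80 in 90% saline. The reference drug was given in 10% DMSO + 10% Tween-80 + 80% PEG400 (40% solution in saline). Serial retrobulbar vein samples were quantified by LC-MS. Parameters came from noncompartmental analysis of mean plasma concentrations.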

[4] = AUC (0 to infinity) in Sprague-Dawley rat at 4.5 mg/kg, iv; type: ADME, organism-based; parameters: time infinity, dose 4.5 mg/kg, route intravenous; conditions: plasma; method in brief: as §2
[5] = Plasma clearance in Sprague-Dawley rat at 4.5 mg/kg, iv; type: ADME, organism-based; parameters: dose 4.5 mg/kg, route intravenous; method in brief: as §2
[6] = Oral bioavailability in Sprague-Dawley rat at 9 mg/kg; type: ADME, organism-based; conditions: in vivo; method in brief: as §2
Prothrombin = Prothrombin (Homo sapiens, UniProt P00734); assay: Inhibition of human factor 2a using L-pyro-Glu-Pro-ArgpNA, S-2366 chromogenic substrate
Method in brief: (§3)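 Human enzyme and inhibitor were premixed and preincubated, then the chromogenic substrate was added. Substrate levels: 300 μM S-2765 (FXa, trypsin); 200 μM S-2366 (FIIa); 2 mM S-2366 (FVIIa, FXIa). pNA release was monitored continuously at 405 nm for 20 min at 37 °C. IC50 was obtained by nonlinear regression.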

Coagulation factor X = Coagulation factor X (Homo sapiens, UniProt P00742); assay: Inhibition of human factor 10a using N-Z-D-Arg-Gly-Arg-pNA, S-2765 chromogenic substrate
Sequence of Coagulation factor X (P00742 41-179 limits assumed): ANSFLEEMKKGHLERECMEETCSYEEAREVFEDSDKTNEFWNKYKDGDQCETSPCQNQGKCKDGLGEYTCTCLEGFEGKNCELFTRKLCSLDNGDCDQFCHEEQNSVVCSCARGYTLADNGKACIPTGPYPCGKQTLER
Sequence of Coagulation factor X (P00742 235-488 limits assumed): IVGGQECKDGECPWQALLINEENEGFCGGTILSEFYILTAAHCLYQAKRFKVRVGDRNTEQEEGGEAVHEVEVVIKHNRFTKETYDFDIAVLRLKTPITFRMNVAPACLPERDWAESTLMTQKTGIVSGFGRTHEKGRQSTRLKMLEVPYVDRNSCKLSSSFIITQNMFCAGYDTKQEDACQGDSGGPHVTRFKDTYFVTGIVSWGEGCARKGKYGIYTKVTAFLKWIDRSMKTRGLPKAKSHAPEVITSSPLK

Coagulation factor VII = biological target: T1, Coagulation factor VII (Homo sapiens, UniProt P08709); assay: Inhibition of human factor 7a using S-2366 chromogenic substrate; method in brief: as §3
T1 sequence (P08709 whole entry): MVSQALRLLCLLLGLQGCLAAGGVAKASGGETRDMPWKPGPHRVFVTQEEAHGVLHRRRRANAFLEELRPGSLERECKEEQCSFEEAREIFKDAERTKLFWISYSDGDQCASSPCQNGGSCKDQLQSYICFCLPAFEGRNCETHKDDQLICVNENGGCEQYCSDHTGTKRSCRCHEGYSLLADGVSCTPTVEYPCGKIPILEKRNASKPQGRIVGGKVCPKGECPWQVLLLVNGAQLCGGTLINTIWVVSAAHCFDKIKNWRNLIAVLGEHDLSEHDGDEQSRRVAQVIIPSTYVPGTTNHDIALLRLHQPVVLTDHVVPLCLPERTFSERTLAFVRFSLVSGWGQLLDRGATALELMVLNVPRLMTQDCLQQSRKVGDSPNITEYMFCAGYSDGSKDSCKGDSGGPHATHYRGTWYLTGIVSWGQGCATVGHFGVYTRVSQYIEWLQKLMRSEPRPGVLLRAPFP

Coagulation factor IX = Coagulation factor IX (Homo sapiens, UniProt P00740); assay: Inhibition of human factor 9a using CH3SO2-(D)CHG Gly-Arg-pNA, Biophen-CS51 chromogenic substrate
Sequence of Coagulation factor IX (P00740 47-191 limits assumed): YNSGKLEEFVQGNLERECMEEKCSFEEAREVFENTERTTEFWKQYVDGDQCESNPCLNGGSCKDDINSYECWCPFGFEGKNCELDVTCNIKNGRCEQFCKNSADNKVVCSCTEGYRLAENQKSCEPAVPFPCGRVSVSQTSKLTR
Sequence of Coagulation factor IX (P00740 227-461 limits assumed): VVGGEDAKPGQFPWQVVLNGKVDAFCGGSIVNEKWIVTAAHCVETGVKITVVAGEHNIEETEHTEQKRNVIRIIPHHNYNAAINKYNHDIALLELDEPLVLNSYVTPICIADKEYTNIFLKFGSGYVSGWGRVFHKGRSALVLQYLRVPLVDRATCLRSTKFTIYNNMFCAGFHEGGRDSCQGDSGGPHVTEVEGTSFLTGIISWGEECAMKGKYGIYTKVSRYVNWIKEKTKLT

Trypsin = Trypsin (Homo sapiens, UniProt P07477+P07478+P35030); assay: Inhibition of human trypsin using N-Z-D-Arg-Gly-Arg-pNA, S-2765 chromogenic substrate; type: protein assay; method in brief: as §3
Coagulation factor XI = Coagulation factor XI (Homo sapiens, UniProt P03951); assay: Inhibition of human factor 11a using S-2366 chromogenic substrate; method in brief: as §3
Sequence of Coagulation factor XI (P03951 19-387 limits assumed): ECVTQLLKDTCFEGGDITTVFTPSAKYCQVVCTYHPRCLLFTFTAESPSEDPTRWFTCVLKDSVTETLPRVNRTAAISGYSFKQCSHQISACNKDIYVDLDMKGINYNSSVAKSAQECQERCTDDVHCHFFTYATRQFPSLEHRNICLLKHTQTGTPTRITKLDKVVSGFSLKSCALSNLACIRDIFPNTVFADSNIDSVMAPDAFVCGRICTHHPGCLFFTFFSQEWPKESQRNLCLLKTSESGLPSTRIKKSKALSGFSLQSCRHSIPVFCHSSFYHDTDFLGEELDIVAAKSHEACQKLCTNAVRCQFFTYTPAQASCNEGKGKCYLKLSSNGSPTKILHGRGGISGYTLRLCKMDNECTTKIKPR
Sequence of Coagulation factor XI (P03951 388-625 limits assumed): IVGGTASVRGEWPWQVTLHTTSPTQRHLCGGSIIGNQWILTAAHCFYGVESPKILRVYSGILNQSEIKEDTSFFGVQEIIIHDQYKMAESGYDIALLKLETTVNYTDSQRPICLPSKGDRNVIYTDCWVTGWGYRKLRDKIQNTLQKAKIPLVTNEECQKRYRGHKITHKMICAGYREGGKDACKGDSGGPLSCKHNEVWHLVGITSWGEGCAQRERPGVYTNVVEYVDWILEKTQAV

[7] = Cmax in Sprague-Dawley rat at 10 mg/kg, po; type: ADME, organism-based; parameters: dose 10 mg/kg, route oral; conditions: in vivo; method in brief: as §2
[8] = Tmax in Sprague-Dawley rat at 10 mg/kg, po; type: ADME, organism-based; parameters: dose 10 mg/kg, route oral; conditions: in vivo; method in brief: as §2
[9] = Elimination half life in Sprague-Dawley rat at 10 mg/kg, po; type: ADME, organism-based; parameters: dose 10 mg/kg, route oral; conditions: in vivo, read-out: beta t1/2 (converted); method in brief: as §2
[10] = Elimination half life in Sprague-Dawley rat at 3 mg/kg, iv; type: ADME, organism-based; parameters: dose 3 mg/kg, route intravenous; conditions: in vivo, read-out: beta t1/2 (converted); method in brief: as §2
[11] = AUC (0 to infinity) in Sprague-Dawley rat at 10 mg/kg, po; type: ADME, organism-based; parameters: time infinity, dose 10 mg/kg, route oral; conditions: plasma; method in brief: as §2
[12] = AUC (0 to infinity) in Sprague-Dawley rat at 3 mg/kg, iv; type: ADME, organism-based; parameters: time infinity, dose 3 mg/kg, route intravenous; conditions: plasma; method in brief: as §2
[13] = Plasma clearance in Sprague-Dawley rat at 3 mg/kg, iv; type: ADME, organism-based; parameters: dose 3 mg/kg, route intravenous; method in brief: as §2
[14] = Volume of distribution at steady state in Sprague-Dawley rat at 3 mg/kg, iv; type: ADME, organism-based; parameters: dose 3 mg/kg, route intravenous; conditions: in vivo, read-out: Vdss; method in brief: as §2
[15] = Oral bioavailability in Sprague-Dawley rat at 10 mg/kg; type: ADME, organism-based; conditions: in vivo; method in brief: as §2

Compound	Activity (Plasma [1]) [µM]	2aPTT (Plasma [2]) [µM]	IC50 (Prothrombin) [µM]	IC50 (Coagulation factor X) [µM]	IC50 (Coagulation factor VII) [µM]	IC50 (Coagulation factor IX) [µM]	IC50 (Trypsin) [µM]	IC50 (Coagulation factor XI) [µM]	Cmax [7] [ng/mL]	Tmax [8] [h]	half-life [9] [h]	half-life [10] [h]	AUC(0-inf) [11] [ng·h/mL]	AUC(0-inf) [12] [ng·h/mL]	clearance [13] [mL/min/kg]	Vd [14] [L/kg]	bioavailability [15] [%]	further results
O=C(NC[C@@H]1OC(=O)N2c3ccc(N4CCCCC4=O)cc3OC[C@@H]12)c1ccc(Cl)s1	0.42	1.63	–	–	–	–	–	–	–	–	–	–	–	–	–	–	–	AUC(0-inf) [3]: 28500 ng·h/mL; AUC(0-inf) [4]: 33600 ng·h/mL; clearance [5]: 2.28 mL/min/kg; bioavailability [6]: 42%
O=C(NC[C@@H]1OC(=O)N2c3ccc(N4CCOCC4=O)cc3CC[C@@H]12)c1ccc(Cl)s1	0.37	0.33	> 100	0.00471	> 100	> 100	> 100	> 100	3020	2.3	3.54	0.74	14200	20400	2.48	0.144	20.4	–
O=C(NC[C@@H]1OC(=O)N2c3ccc(N4CCOCC4=O)cc3SC[C@@H]12)c1ccc(Cl)s1	0.58	0.33	> 100	0.00251	> 100	> 100	> 100	> 100	167	4	3.15	0.89	1480	5700	8.82	0.574	7.4	–
